The source of these data is ChEMBL document CHEMBL1123529, “Analogues of substance P. Peptides containing D-amino acid residues in various positions of substance P and displaying agonist or receptor selective antagonist effects” (1986).

The structures appear in SMILES notation. “And” between values parts separate entries of the source, which are not always exact repeats. Equal entries are not always repeated. Where only a bound is given, the exact number is not on record here.

The nature of assay [1]: In vitro antagonistic activity against Substance P on guinea pig ileum at concentration of 10 uM. Type of assay: functional, Cavia porcellus. The method in brief: (§1)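 Dose-response curves used a 3-min cycle with 1-min contact and washout, with SP or SP(6-11)-hexapeptide as agonist. Dose ratio is the agonist EC50 with antagonist divided by the EC50 alone. At least two preparations per compound; ratios under 2 were considered insignificant.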

Assay [2] is described as follows: In vitro antagonistic activity against Substance P(6-11) in guinea pig ileum at concentration of 10 uM. Type of assay: functional, Cavia porcellus. The method in brief: as §1
In assay [3] the target is Substance-P receptor (Cavia porcellus) (UniProt P30547). The assay is described as follows: Evaluated in vitro for percent agonist activity in guinea pig ileum (substance P receptor). In kind it is functional, tissue-based.
Assay [4] deals with Substance-P receptor (Rattus norvegicus) (UniProt P14600). The assay is described as follows: Antagonistic activity against Substance P(6-11) receptor in rat spinal cord at concentration of 5 uM.
Assay [5] shares this target. Nature of the assay: Antagonistic activity against Substance P receptor in rat spinal cord at concentration of 50 uM.
Assay [6] shares this target. Nature of the assay: Antagonistic activity against Substance P receptor in rat spinal cord at concentration of 5 uM.
Assay [7] addresses Substance-P receptor (Cavia porcellus) (UniProt P30547). Nature of the assay: Antagonistic activity against Substance P receptor in guinea pig ileum at concentration of 5 uM. Type of assay: functional, tissue-based. In a few lines:
(§2)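 Distal ileum from Dunkin-Hartley guinea pigs (300-350 g, both sexes) in a Krebs organ bath at 37 °C, gassed with 95% O2/5% CO2. Agonist (SP or SP(6-11)) dose-response curves run on a 3-min cycle with 1-min contact, with and without antagonist. Dose ratio = agonist EC50 with antagonist / EC50 alone. At least two preparations per compound; ratios below 2 taken as insignificant.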

Assay [8] addresses Metabotropic glutamate receptor 3 (Rattus norvegicus) (UniProt P31422). The assay is described as follows: Antagonistic activity against Glutamate receptor in rat spinal cord at concentration of 50 uM. Type of assay: functional, tissue-based. In a few lines: (§3)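 Neonatal hemisectioned spinal cord from Wistar rats (Alderley Park strain, 2-7 days old), anaesthetised with intraperitoneal urethane (25% w/v, […]) and then decapitated. Cord superfused with oxygenated medium at 1 mL/min. Agonist (SP, SP(6-11), glutamate or carbachol) applied as 2-mL doses in the superfusate. Antagonist superfused for at least 15 min before agonists were retested. Read-out: % change in ventral root–cord DC potential response amplitude.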

Assay [9] concerns the target Substance-P receptor (Rattus norvegicus) (UniProt P14600). Nature of the assay: Antagonistic activity against Substance P(6-11) receptor in rat spinal cord at concentration of 10 uM.
Assay [10] has as its target Substance-P receptor (Cavia porcellus) (UniProt P30547). Nature of the assay: Antagonistic activity against Substance P(6-11) receptor in guinea pig ileum at concentration of 5 uM. Type of assay: functional, tissue-based. In a few lines: as §2
Assay [11] concerns the target Substance-P receptor (Rattus norvegicus) (UniProt P14600). Nature of the assay: Antagonistic activity against Substance P(6-11) receptor in rat spinal cord at concentration of 50 uM.
For assay [12] the target is unchanged. Nature of the assay: Antagonistic activity against Substance P(6-11) receptor in rat spinal cord at concentration of 25 uM.
Assay [13] has the same target. The assay is described as follows: Antagonistic activity against Substance P receptor in rat spinal cord at concentration of 25 uM.
For assay [14], the target named is Metabotropic glutamate receptor 3 (Rattus norvegicus) (UniProt P31422). The assay is described as follows: Antagonistic activity against Glutamate receptor in rat spinal cord at concentration of 25 uM. Type of assay: functional, tissue-based. The method in brief: as §3
Metabotropic glutamate receptor 3 (Rattus norvegicus), sequence (P31422 23-879 limits assumed): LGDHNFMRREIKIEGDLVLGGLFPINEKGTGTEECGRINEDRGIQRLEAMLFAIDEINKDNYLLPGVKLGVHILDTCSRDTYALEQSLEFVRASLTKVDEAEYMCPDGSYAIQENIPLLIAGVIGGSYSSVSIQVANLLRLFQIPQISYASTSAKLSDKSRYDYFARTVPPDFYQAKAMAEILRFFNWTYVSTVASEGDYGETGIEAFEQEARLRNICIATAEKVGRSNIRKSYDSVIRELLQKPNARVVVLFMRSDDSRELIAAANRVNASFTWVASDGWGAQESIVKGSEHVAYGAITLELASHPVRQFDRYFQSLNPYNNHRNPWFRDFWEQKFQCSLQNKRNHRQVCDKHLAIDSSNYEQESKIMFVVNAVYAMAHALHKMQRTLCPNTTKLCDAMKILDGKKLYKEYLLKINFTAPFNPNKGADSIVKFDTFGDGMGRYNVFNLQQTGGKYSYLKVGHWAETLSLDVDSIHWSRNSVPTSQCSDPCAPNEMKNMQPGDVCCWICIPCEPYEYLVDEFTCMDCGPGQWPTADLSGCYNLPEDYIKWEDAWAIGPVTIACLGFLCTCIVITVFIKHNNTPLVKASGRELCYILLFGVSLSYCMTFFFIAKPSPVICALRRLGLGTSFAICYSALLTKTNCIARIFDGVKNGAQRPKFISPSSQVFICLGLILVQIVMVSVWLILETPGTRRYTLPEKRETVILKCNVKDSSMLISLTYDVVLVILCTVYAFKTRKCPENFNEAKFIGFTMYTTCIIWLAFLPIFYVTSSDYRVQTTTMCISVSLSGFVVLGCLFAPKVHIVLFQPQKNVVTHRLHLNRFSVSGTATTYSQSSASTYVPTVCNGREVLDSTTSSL

Substance-P receptor (Cavia porcellus), sequence (P30547 whole entry): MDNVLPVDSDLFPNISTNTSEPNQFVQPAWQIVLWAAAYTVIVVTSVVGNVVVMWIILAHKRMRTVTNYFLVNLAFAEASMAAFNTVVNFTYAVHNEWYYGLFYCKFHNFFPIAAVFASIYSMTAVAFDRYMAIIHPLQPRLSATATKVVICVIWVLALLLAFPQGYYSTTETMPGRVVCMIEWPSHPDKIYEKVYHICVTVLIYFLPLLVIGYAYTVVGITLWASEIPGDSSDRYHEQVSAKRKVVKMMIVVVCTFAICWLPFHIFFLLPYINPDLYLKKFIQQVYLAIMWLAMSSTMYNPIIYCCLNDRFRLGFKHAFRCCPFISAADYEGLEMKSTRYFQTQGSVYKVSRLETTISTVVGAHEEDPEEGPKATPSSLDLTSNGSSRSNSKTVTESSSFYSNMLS
Substance-P receptor (Rattus norvegicus), sequence (P14600 whole entry, looked up): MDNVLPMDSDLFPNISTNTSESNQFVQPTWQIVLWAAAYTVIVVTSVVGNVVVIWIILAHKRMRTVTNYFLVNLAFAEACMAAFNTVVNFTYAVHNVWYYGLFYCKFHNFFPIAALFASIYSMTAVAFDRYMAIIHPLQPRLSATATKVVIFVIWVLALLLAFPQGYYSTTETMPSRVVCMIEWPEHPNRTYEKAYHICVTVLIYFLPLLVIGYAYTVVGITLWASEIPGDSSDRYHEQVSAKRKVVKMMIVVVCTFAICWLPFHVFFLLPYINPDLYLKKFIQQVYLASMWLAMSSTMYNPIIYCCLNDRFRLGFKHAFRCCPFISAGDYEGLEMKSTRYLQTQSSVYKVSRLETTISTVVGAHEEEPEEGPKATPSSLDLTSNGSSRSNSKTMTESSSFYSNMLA

For `COC(=O)[C@@H](CCSC)NC(=O)C(Cc1ccccc1)NC(=O)C(Cc1ccccc1)NC(=O)C(Cc1ccccc1)NC(=O)C(Cc1ccccc1)NC(=O)[C@H](CCC(N)=O)NC(=O)[C@H](CCC(N)=O)NC(=O)[C@@H]1CCCN1C(=O)[C@H](CCCCNC(=O)OCc1ccccc1)NC(=O)[C@@H]1CCCN1C(=O)[C@H](CCCN=C(N)N)NC(=O)OCc1ccccc1` (stereo in doubt), the Activity in [1] and in assay [2] was under 2 dose ratio each time. Besides, in assay [3], the SP was under 0.0001%.
As to `COC(=O)[C@@H](CCSC)NC(=O)[C@H](CC(C)C)NC(=O)[C@@H](Cc1c[nH]c2ccccc12)NC(=O)[C@@H](Cc1c[nH]c2ccccc12)NC(=O)[C@@H](Cc1c[nH]c2ccccc12)NC(=O)[C@H](CCC(N)=O)NC(=O)[C@H](CCC(N)=O)NC(=O)[C@@H]1CCCN1C(=O)[C@H](CCCCNC(=O)OCc1ccccc1)NC(=O)[C@@H]1CCCN1C(=O)[C@H](CCCN=C(N)N)NC(=O)OCc1ccccc1`, the Activity in [1] and in assay [2] was under 2 dose ratio in each case.
Take `COC(=O)[C@@H](CCSC)NC(=O)[C@H](CC(C)C)NC(=O)[C@@H](Cc1c[nH]c2ccccc12)NC(=O)[C@H](Cc1c[nH]c2ccccc12)NC(=O)[C@@H](Cc1c[nH]c2ccccc12)NC(=O)[C@H](CCC(N)=O)NC(=O)[C@H](CCC(N)=O)NC(=O)[C@@H]1CCCN1C(=O)[C@H](CCCCNC(=O)OCc1ccccc1)NC(=O)[C@@H]1CCCN1C(=O)[C@@H](N)CCCN=C(N)N`: the Change in amplitude response was -13% in assay [4]; -29% in [5]; 11% in assay [6]; -18% in assay [8]; -62% in [9]. In addition, the Activity in assay [7] and in assay [10] was under 2 dose ratio each time.
For the molecule `COC(=O)[C@H](CCSC)NC(=O)[C@@H]1CCCN1C(=O)[C@H]1CCCN1C(=O)[C@H](Cc1ccccc1)NC(=O)[C@H](Cc1ccccc1)NC(=O)[C@H](CCC(N)=O)NC(=O)[C@H](CCC(N)=O)NC(=O)[C@@H]1CCCN1C(=O)[C@H](CCCCNC(=O)OCc1ccccc1)NC(=O)[C@@H]1CCCN1C(=O)[C@H](CCCN=C(N)N)NC(=O)OCc1ccccc1`, the Change in amplitude response in [4] is -46%; in [11] it was -86%; in assay [5], -9%; in assay [6] it was 12%; in assay [8] it was -37%. This molecule showed an SP in assay [3] of 0%. Besides, the Activity in [7] and in [10] was under 2 dose ratio in each case.
As for `COC(=O)[C@@H](CCSC)NC(=O)[C@H](CC(C)C)NC(=O)CNC(=O)[C@H](NC(=O)[C@H](NC(=O)[C@H](CCC(N)=O)NC(=O)[C@H](CCC(N)=O)NC(=O)[C@@H]1CCCN1C(=O)[C@H](CCCCNC(=O)OCc1ccccc1)NC(=O)[C@@H]1CCCN1C(=O)[C@H](CCCN=C(N)N)NC(=O)OCc1ccccc1)C(C)C)C(C)C`, the Activity in [1] and in assay [2] was under 2 dose ratio each time.
As for `COC(=O)[C@H](CCSC)NC(=O)[C@H](Cc1c[nH]c2ccccc12)NC(=O)[C@@H](Cc1c[nH]c2ccccc12)NC(=O)[C@H](Cc1ccccc1)NC(=O)[C@H](Cc1ccccc1)NC(=O)[C@H](CCC(N)=O)NC(=O)[C@H](CCC(N)=O)NC(=O)[C@@H]1CCCN1C(=O)[C@H](CCCCNC(=O)OCc1ccccc1)NC(=O)[C@@H]1CCCN1C(=O)[C@H](CCCN=C(N)N)NC(=O)OCc1ccccc1`, the SP in assay [3] was 0%. Moreover, the Activity in assay [7] and in assay [10] was under 2 dose ratio throughout.
In the case of `COC(=O)[C@@H](CCSC)NC(=O)[C@H](CC(C)C)NC(=O)CNC(=O)[C@H]1CCCN1C(=O)[C@H]1CCCN1C(=O)[C@H](CCC(N)=O)NC(=O)[C@H](CCC(N)=O)NC(=O)[C@@H]1CCCN1C(=O)[C@H](CCCCNC(=O)OCc1ccccc1)NC(=O)[C@@H]1CCCN1C(=O)[C@H](CCCN=C(N)N)NC(=O)OCc1ccccc1`, the Activity in assay [1] and in assay [2] was under 2 dose ratio throughout. For the same molecule, the SP in assay [3] was under 0.0001%.
Regarding `COC(=O)[C@@H](CCSC)NC(=O)[C@H](CC(C)C)NC(=O)[C@@H](Cc1c[nH]c2ccccc12)NC(=O)[C@@H](Cc1c[nH]c2ccccc12)NC(=O)[C@@H](Cc1c[nH]c2ccccc12)NC(=O)[C@H](CCC(N)=O)NC(=O)[C@H](CCC(N)=O)NC(=O)[C@@H]1CCCN1C(=O)[C@H](CCCCNC(=O)OCc1ccccc1)NC(=O)[C@@H]1CCCN1C(=O)[C@@H](N)CCCN=C(N)N`, the figures for the Activity in assay [1] and in assay [2] were 10 dose ratio and 5.6 dose ratio, respectively.
For `COC(=O)[C@H](CCSC)NC(=O)[C@H](CC(C)C)NC(=O)CNC(=O)[C@H](Cc1ccccc1)NC(=O)[C@H](Cc1ccccc1)NC(=O)[C@H](NC(=O)[C@H](NC(=O)[C@@H]1CCCN1C(=O)[C@H](CCCCNC(=O)OCc1ccccc1)NC(=O)[C@@H]1CCCN1C(=O)[C@H](CCCN=C(N)N)NC(=O)OCc1ccccc1)C(C)C)C(C)C` the same measures were under 2 dose ratio and under 2 dose ratio.
In the same order, the values of `COC(=O)[C@H](CCSC)NC(=O)[C@H](CC(C)C)NC(=O)CNC(=O)[C@H](Cc1ccccc1)NC(=O)[C@H](Cc1ccccc1)NC(=O)[C@@H](Cc1ccccc1)NC(=O)[C@@H](Cc1ccccc1)NC(=O)[C@@H]1CCCN1C(=O)[C@H](CCCCNC(=O)OCc1ccccc1)NC(=O)[C@@H]1CCCN1C(=O)[C@H](CCCN=C(N)N)NC(=O)OCc1ccccc1` are under 2 dose ratio and under 2 dose ratio.
The molecule `CSCC[C@@H](NC(=O)[C@H](CC(C)C)NC(=O)[C@@H](Cc1c[nH]c2ccccc12)NC(=O)[C@@H](Cc1c[nH]c2ccccc12)NC(=O)[C@@H](Cc1c[nH]c2ccccc12)NC(=O)[C@H](CCC(N)=O)NC(=O)[C@H](CCC(N)=O)NC(=O)[C@@H]1CCCN1C(=O)[C@H](CCCCNC(=O)OCc1ccccc1)NC(=O)[C@@H]1CCCN1C(=O)[C@H](CCCN=C(N)N)NC(=O)OCc1ccccc1)C(=O)O` had an Activity in [1] of under 2 dose ratio.
With `CSCC[C@@H](NC(=O)[C@H](CC(C)C)NC(=O)[C@@H](Cc1c[nH]c2ccccc12)NC(=O)[C@H](Cc1c[nH]c2ccccc12)NC(=O)[C@@H](Cc1c[nH]c2ccccc12)NC(=O)[C@H](CCC(N)=O)NC(=O)[C@H](CCC(N)=O)NC(=O)[C@@H]1CCCN1C(=O)[C@H](CCCCNC(=O)OCc1ccccc1)NC(=O)[C@@H]1CCCN1C(=O)[C@H](CCCN=C(N)N)NC(=O)OCc1ccccc1)C(=O)O`, the Change in amplitude response is -49% in assay [12], -12% in [13] and -40% in assay [14]. In addition, the SP in [3] was under 2%.
As to `CSCC[C@H](NC(=O)[C@H](CC(C)C)NC(=O)CNC(=O)[C@H](Cc1ccccc1)NC(=O)[C@H](Cc1ccccc1)NC(=O)[C@H](NC(=O)[C@H](NC(=O)[C@@H]1CCCN1C(=O)[C@H](CCCCNC(=O)OCc1ccccc1)NC(=O)[C@@H]1CCCN1C(=O)[C@H](CCCN=C(N)N)NC(=O)OCc1ccccc1)C(C)C)C(C)C)C(=O)O`, the Activity in assay [1] and in assay [2] was under 2 dose ratio each time.
Take `COC(=O)[C@@H](CCSC)NC(=O)[C@H](CC(C)C)NC(=O)[C@@H](Cc1c[nH]c2ccccc12)NC(=O)[C@@H](Cc1c[nH]c2ccccc12)NC(=O)[C@@H](Cc1c[nH]c2ccccc12)NC(=O)[C@H](CCC(N)=O)NC(=O)[C@H](CCC(N)=O)NC(=O)[C@@H]1CCCN1C(=O)[C@H](CCCCN)NC(=O)[C@@H]1CCCN1C(=O)[C@@H](N)CCCN=C(N)N`: the Activity in [1] was 3.9 dose ratio and 7.2 dose ratio; in [2], 9.9 dose ratio.
On to `COC(=O)[C@H](CCSC)NC(=O)[C@H](CC(C)C)NC(=O)CNC(=O)[C@H](Cc1ccccc1)NC(=O)[C@H](Cc1ccccc1)NC(=O)[C@@H](Cc1ccccc1)NC(=O)[C@@H](Cc1ccccc1)NC(=O)[C@@H]1CCCN1C(=O)[C@H](CCCCN)NC(=O)[C@@H]1CCCN1C(=O)[C@@H](N)CCCN=C(N)N`, for which the Activity in assay [1] and in [2] was under 2 dose ratio throughout.
